In the library only some 4% were active in any assay of this set; here they are far more common.
KCNK9 inh: inhibitors of human KCNK9 two-pore domain potassium channel. hit rate 1.2% among 310,000. AID 488922. B-score at 10 µM. Q9NPC2. HEK293 KCNK9, FluxOR thallium flux fluorescence; active compounds read low;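 active means ratio B-score over 3 SD below the library mean, with starting fluorescence within 5 SD of its mean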;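 further: negative B-score means less thallium flux so channel inhibition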
KCNQ1 pot: potentiates or activates the human KCNQ1 potassium channel; CHO-K1 KCNQ1, thallium flux FluxOR fluorescence; active compounds read high; B-score at 10 µM; hit rate 0.35% among 310,000;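 active means fluorescence ratio B-score, a plate-corrected score, at least three library SD, with initial intensity B-score within 5 SD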
Target sequence (P51787 whole entry, looked up): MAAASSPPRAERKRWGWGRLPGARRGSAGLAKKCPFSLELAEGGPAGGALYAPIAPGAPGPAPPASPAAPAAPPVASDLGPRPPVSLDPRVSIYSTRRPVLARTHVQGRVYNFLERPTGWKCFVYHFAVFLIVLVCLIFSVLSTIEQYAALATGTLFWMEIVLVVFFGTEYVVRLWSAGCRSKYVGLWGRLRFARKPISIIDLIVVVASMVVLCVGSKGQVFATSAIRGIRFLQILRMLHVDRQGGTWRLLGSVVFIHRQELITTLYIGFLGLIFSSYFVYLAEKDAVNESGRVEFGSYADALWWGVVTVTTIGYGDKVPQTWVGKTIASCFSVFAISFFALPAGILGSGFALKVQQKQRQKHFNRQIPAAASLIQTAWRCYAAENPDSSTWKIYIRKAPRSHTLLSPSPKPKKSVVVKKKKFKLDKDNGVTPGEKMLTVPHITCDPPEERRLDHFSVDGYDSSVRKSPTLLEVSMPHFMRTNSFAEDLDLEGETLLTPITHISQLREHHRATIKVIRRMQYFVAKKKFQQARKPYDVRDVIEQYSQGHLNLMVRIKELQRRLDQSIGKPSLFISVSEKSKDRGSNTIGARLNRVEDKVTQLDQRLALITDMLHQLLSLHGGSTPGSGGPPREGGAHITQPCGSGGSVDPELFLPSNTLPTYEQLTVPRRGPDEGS
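Test system: CHO-K1 cells stably expressing KCNQ1 / Medium: assay buffer / Also added: depolarizing K+/Tl+ stimulus, K2SO4 and Tl2SO4 each 12.5 mM in 5x stock / Incubation: 90 min dye loading and 20 min compound exposure, both at room temperature / Signal: thallium influx via FluxOR fluorescence, kinetic imaging / Evaluation: B score of baseline-normalized fluorescence ratio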
KCNK3 inh: human KCNK3 channel inhibition, primary screen. hit rate 0.84% among 340,000. O14649. CHO-KCNK3 thallium flux, FluxOR fluorescence; active compounds read low. B-score at 10 µM;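 active means B-score under library mean minus 4 SD, starting fluorescence ratio at most library mean plus 5 SD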;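 further: more negative B-score means stronger inhibition of thallium flux through KCNK3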
hERG rescue: compounds protecting human hERG from proarrhythmic drug block; Q12809; CHO-hERG, FluxOR thallium flux, dofetilide IC70 present; activation (rescue from dofetilide block), less the hit threshold, % at 10 µM; hit rate 0.51% among 310,000; AID 1511;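 active means activation above the mean of controls blocked by dofetilide plus 5 SD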;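 further: thallium influx through hERG after potassium depolarization seen as dye fluorescence rise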
PHOSPHO1 block: PHOSPHO1 (human) inhibition; Q8TCT1; recombinant PHOSPHO1, absorbance phosphatase assay; inhibition, % at 13.3 µM; hit rate 1.1% among 290,000; in the data active means inhibition above about 60%
KCNQ1 block: human KCNQ1 channel inhibition; CHO-K1 KCNQ1, FluxOR thallium flux fluorescence; active compounds read high; B-score at 10 µM; hit rate 1.3% among 310,000;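 active means compounds whose thallium flux B-score, printed positive for inhibition, exceeds three library SD while starting fluorescence stays within three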;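 further: channel opened by potassium depolarization with thallium stimulus after 20 min compound exposure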
KCNK3 inh conf: confirmation of human KCNK3 two-pore domain potassium channel inhibitors | hit rate 99% among 2,400 | shares compounds with KCNK3 inh | CHO-KCNK3 thallium flux, FluxOR fluorescence; 0% buffer, 100% carvedilol maximal block | ratio percent of control, % at 10 µM;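 active means ratio percent of control, averaged over triplicates, above buffer control mean plus 5 SD, cut at about 64% in these data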;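 further: ratio is the fluorescence rise from min to max over baseline after thallium stimulus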
KCNK3 noninduced: counter-screen for KCNK3 inhibitors: effect in non-induced cells; shares compounds with KCNK3 inh; thallium flux ratio (lower = more inhibition) at 10 µM; AID 651747; hit rate 40% among 2,400; non-induced KCNK3 parental cells, FluxOR thallium flux; active compounds read low;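 active means thallium flux ratio, averaged over three wells, more than 5 SD below the buffer control mean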;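 further: host cells are CHO cells without KCNK3 induction; ratio is peak minus trough fluorescence over baseline then normalized to buffer controls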
The depositor's hits bear a star; i = inactive; . = no result given.

SMILES	KCNK9 inh	KCNQ1 pot	KCNK3 inh	hERG rescue	PHOSPHO1 block	KCNQ1 block	KCNK3 inh conf	KCNK3 noninduced
O=C1C2C3C=CC(C3)C2C(=O)N1Nc1ccccc1 (configuration not stated)	i	i	i	-10.3	32.7	i	.	.
Cc1ccc(C)c2[nH]c(=O)c(CCNC(=O)C(C)(C)C)cc12	i	i	i	-10.4	30.2	i	.	.
CCOC(=O)CSc1nc2ccccc2c(=O)n1CC1CCCC1	i	i	-11.4*	-12.1	6.3	i	116.0*	0.146*
N#Cc1ccc(/C=C\c2nccc3c2[nH]c2ccccc23)cc1	i	i	-9.95*	-14.3	12.3	i	116.3*	0.158*
O=C(Nc1nc2cc3c(cc2s1)OCCO3)C1CCCCC1	.	.	i	.	.	.	.	.
CC(O)C(NC=C1C(=O)OC(C)(C)OC1=O)C(=O)O (configuration not stated)	i	i	i	-4.5	-30.9	i	.	.
Cc1cc(/C=C(\C#N)C(=O)OCC(=O)NC(=O)NC(C)(C)C)c(C)n1CCC(C)C	i	i	-8.71*	-3.4	22.8	i	125.0*	i
O=[N+]([O-])c1cccc(-c2csc(Nc3ccccc3)n2)c1	i	i	-13.5*	-32.6	47.1	i	124.3*	0.139*
CC(C)(C)c1ccc(OCCn2nc(C(=O)O)c3ccccc3c2=O)cc1	i	i	-9.08*	-7.7	50.8	i	112.3*	i
Cc1ccc(NC(=O)c2cccs2)cc1NC(=O)c1ccco1	i	i	-8.81*	-6.3	-25.0	i	105.0*	i
COc1cc(CC(=O)N(C)CC(=O)Nc2ccc(Cl)c(C(F)(F)F)c2)cc(OC)c1OC	i	i	-9.2*	-7.9	20.0	i	113.3*	i
Cc1cccc(/C=C/c2nc3ccccc3c(=O)[nH]2)c1	i	i	-9.42*	-8.4	28.7	i	87.3*	i
COc1ccc(CN2C(=O)C(C)Nc3ncnc(N4CCN(c5ccccn5)CC4)c32)cc1 (configuration not stated)	.	.	i	.	.	.	.	.
COc1ccc(NC(=O)c2ccc(-n3c(C)ccc3C)cc2)c(OC)c1	i	i	-8.77*	-8.1	20.2	i	124.0*	i
COc1cccc(NC(=O)CSc2nnc(-c3cc(C)n(-c4ccccc4)c3C)o2)c1	i	i	i	-5.2	9.4	i	.	.
O=C(CCOc1cccc(Br)c1)Nc1ccc(F)c(S(=O)(=O)N2CCOCC2)c1	.	.	-11.9*	.	.	.	97.0*	i
O=C(Nc1ccc(Cl)cn1)c1ccc(Br)c(S(=O)(=O)N2CCCCC2)c1	-7.44*	i	i	-5.3	5.8	i	102.3*	i
CC(=O)c1cn(CCOc2ccc(F)cc2)c2ccccc12	i	i	-8.96*	-7.4	28.7	i	104.0*	i
S=c1nc(C23CC4CC(CC(C4)C2)C3)[nH][nH]1	i	i	i	-5.5	50.9	i	.	.
O=P(O)(O)c1ccccc1OCCOCCOc1ccccc1P(=O)(O)O	.	.	i	.	-13.6	.	.	.
CCOc1ccc(OCC)c(S(=O)(=O)n2cnc(C)c2)c1	i	i	-8.85*	-9.4	8.5	i	82.0*	i
C=C1C[C@H](O[C@@H]2O[C@H](CO)[C@@H](O)[C@H](O)[C@H]2O)[C@@H]2[C@H](OC(=O)[C@H]2C)[C@H]2[C@H](C)[C@@H](O)C[C@@H]12	.	.	i	.	.	.	.	.
COc1ccccc1N1CCN(Cc2ccc(O)c3ncccc23)CC1	i	i	i	-8.2	39.7	i	.	.
COc1ccc(OC)c(NC(=O)c2ccc(OC3CSC3)cc2)c1	i	i	-9.11*	-4.7	-5.1	i	102.0*	i
Cc1ccc(NC(=O)CNc2cccc(S(=O)(=O)N3CCCCC3)c2)cc1F	-7.63*	i	i	-17.1	.	i	96.3*	i
SMILES	KCNK9 inh	KCNQ1 pot	KCNK3 inh	hERG rescue	PHOSPHO1 block	KCNQ1 block	KCNK3 inh conf	KCNK3 noninduced
CCCn1nc(NC(=O)c2cccs2)c2cc3ccc(C)cc3nc21	i	i	i	-8.1	-10.4	i	.	.
Cc1cc(C)n(-c2nnc(C)n2/N=C/c2ccccc2F)n1	i	i	i	-6.0	-10.5	i	.	.
COc1ccc(/C=N/NC(=O)c2cccc(C(=O)N/N=C/c3ccc(OC)c(OC)c3)n2)cc1OC	i	i	i	-9.4	36.0	i	.	.
Cc1cc(C)c(S(=O)(=O)N2CCc3ccccc32)c(C)c1	i	i	-12.7*	-10.5	.	6*	115.0*	0.134*
FC(F)(F)c1cc(C(F)(F)F)c2ccc(N3CCOCC3)nc2n1	i	i	i	-6.2	.	i	.	.
CCN1C(=O)[C@@H]2[C@H](C1=O)[C@@H]1C(=O)Nc3ccccc3C(=O)N1[C@@H]2c1ccc(Br)cc1	i	i	i	-6.4	.	i	.	.
CCCN(CCC)c1nc(C#N)nc(N(CCC)CCC)n1	i	i	-11.2*	-19.2	3.3	i	101.7*	i
O=C(Nc1ccc2nc(-c3cccs3)[nH]c2c1)c1ccco1	i	i	-10.2*	-10.4	-7.3	i	81.3*	i
CN(c1ccc(OCC(=O)Nc2nc(-c3ccccc3)cs2)cc1)S(=O)(=O)c1ccc(F)cc1	i	i	i	-2.3	-12.5	i	.	.
OC(CN1CCN(c2ccc(C(F)(F)F)cn2)CC1)c1ccccc1 (configuration not stated)	i	i	i	1.1	.	i	.	.
Cc1ccc(Cl)cc1NC(=O)N[C@@H](CC(C)C)C(=O)O	i	i	i	-10.1	3.7	i	.	.
Cc1ccc(C(=O)CSc2cc(C)nc(SCC(=O)c3ccccc3)n2)cc1	i	i	-9.02*	-8.4	3.4	i	112.3*	i
COc1ccc(Nc2ncnc3ccccc23)c(OC)c1	i	i	i	1.2	8.0	i	.	.
COc1cc(CN(C)CC2CCCN(CCc3ccc(F)cc3)C2)c(Cl)cc1O (configuration not stated)	i	i	-9.57*	-8.8	7.8	i	80.3*	i
O=S(=O)(c1ccccc1)N1CCN(c2ccnc3cc(Cl)ccc23)CC1	i	i	-9.25*	-16.1	43.9	i	98.0*	i
COc1ccc2cc(C(=O)C3CCCN(C(=O)c4cncs4)C3)ccc2c1 (configuration not stated)	i	i	i	-7.0	13.7	i	.	.
c1ccc(-c2nc(NCCCn3ccnc3)c3ccccc3n2)cc1	i	i	-11.4*	-30.9	32.2	i	100.0*	0.148*
